LMPTP inh – LMPTP phosphatase inhibitors, primary screen, biochemical, fluorescence intensity, uHTS; 0.22% of 360,000 active; inhibition, % at 20 µM; recombinant LMPTP-A, OMFP fluorogenic substrate; Low molecular weight phosphotyrosine protein phosphatase (Homo sapiens), P24666;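 active = compounds that cut the enzyme signal by at least half of the control window in the single-dose screen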
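Assay system: LMPTP-A phosphatase enzyme | Input: 0.625 nM enzyme | Also added: Fluorogenic phosphatase substrate OMFP at 400 µM final | Compound dosing: One test concentration per compound, 20 µM, with 3% DMSO overall | Schedule: 50 min enzyme reaction at room temperature, protected from light | Signal: Fluorescence intensity | Benchmarks: no-enzyme and uninhibited controls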
STEP block – STEP phosphatase inhibitors, primary screen, biochemical, fluorescence intensity, uHTS; recombinant STEP, OMFP fluorogenic substrate; inhibition, % at 20 µM; 0.25% of 360,000 active;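 active = inhibition at 20 µM, scaled per plate between control wells, above about 37%, limit read from the data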
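Material: STEP (striatal-enriched tyrosine phosphatase) enzyme, cell-free | Medium: 50 mM Bis-Tris pH 6.0 with 2.5 mM DTT and 0.005% Tween 20 | Read-out: Percent inhibition scaled to no-enzyme and uninhibited-enzyme controls, plate-pattern corrected | Signal: Fluorescence read at 480 nm ex / 540 nm em | Times: 20 min reaction, room temperature, in the dark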
DNMT1 block – human DNMT1 methyltransferase inhibitors, primary screen, biochemical, molecular beacon, fluorescence, HinP1I cleavage, uHTS; inhibition (reported as % activation of signal), % at 10 µM; 0.83% of 360,000 active; in the data active = inhibition above about 50%
Target sequence (P26358 504-1616 limits assumed): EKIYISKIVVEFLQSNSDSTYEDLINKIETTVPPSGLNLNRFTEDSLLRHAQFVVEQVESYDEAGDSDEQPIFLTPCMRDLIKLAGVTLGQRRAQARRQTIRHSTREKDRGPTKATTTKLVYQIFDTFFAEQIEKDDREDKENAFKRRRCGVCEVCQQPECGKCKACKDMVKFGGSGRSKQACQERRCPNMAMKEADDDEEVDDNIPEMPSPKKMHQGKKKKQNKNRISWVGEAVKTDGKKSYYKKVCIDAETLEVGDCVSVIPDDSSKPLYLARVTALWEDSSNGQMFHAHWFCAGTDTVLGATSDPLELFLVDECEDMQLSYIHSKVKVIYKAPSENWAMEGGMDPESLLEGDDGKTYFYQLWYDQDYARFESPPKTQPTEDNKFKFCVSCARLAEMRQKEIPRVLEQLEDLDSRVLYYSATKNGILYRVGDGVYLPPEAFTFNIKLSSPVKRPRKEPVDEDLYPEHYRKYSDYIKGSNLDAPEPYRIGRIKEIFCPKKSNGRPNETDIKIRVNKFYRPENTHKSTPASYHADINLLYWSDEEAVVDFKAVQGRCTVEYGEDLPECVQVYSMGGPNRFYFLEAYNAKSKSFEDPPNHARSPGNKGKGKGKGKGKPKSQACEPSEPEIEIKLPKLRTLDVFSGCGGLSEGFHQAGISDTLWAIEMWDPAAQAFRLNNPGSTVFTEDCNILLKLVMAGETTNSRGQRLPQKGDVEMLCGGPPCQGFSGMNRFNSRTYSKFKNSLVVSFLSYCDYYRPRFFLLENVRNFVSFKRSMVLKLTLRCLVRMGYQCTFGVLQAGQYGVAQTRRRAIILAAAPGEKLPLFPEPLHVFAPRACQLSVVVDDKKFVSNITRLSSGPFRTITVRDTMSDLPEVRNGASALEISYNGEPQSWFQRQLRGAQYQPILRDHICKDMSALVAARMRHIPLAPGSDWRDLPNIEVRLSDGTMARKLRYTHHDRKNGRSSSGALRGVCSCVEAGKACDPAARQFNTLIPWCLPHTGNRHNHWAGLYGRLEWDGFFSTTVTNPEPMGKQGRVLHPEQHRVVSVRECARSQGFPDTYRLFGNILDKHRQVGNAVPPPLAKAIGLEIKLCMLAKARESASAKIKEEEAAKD
SUMO1-SIM PPI – modulators of SUMO1 protein-protein interactions, primary screen, biochemical, uHTS; Small ubiquitin-related modifier 1 (Homo sapiens), P63165; SUMO1 binding to a labelled peptide, TR-FRET, 1 h; 0.33% of 360,000 active; inhibition, % at 20 µM; AID 602429, 2012; in the data active = inhibition above about 37%
Scp-1 inhibitor – Scp-1 phosphatase inhibitors, primary screen, biochemical, colorimetric, uHTS. 0.88% of 340,000 active. Recombinant Scp1, phosphopeptide, malachite green phosphate absorbance. AID 493091, 2011. inhibition, % at 20 µM. Carboxy-terminal domain RNA polymerase II polypeptide A small phosphatase 1 (Homo …;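 active = inhibition above about 50% at 20 µM, limit read from the data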
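Test system – truncated SCP-1 phosphatase (76-261aa) · Reagent – Phosphorylated 17-residue peptide substrate · Incubation – 45 min room-temperature reaction, 5 min colour, 30 min stabiliser · Detection – colorimetric phosphate reagent with accelerator and stabiliser, absorbance at 630 nm · Measure – % inhibition at 20 µM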
CSN deneddyl inh – inhibitors of CSN-mediated cullin deneddylation, primary screen, biochemical, fluorescence polarization, uHTS; COP9 signalosome complex subunit 5 (Homo sapiens), Q92905; AID 651999, 2013; 0.38% of 360,000 active; inhibition, % at 12.5 µM; Purified CSN, SCF-Nedd8-OG deneddylation;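 active = pattern-corrected inhibition above about 35%, with an unprinted fluorescence ratio check between 0.5 and 1.5, limit read from the data, passing the limit was not always enough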
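Test system: purified human Csn5 enzyme expressed in HEK293T cells. Amount: 0.24 nM enzyme. Reagent: SCFSkp2-Nedd8OG substrate at 10 nM final. Schedule: 90 min incubation of compound, enzyme and substrate at room temperature. Detection: fluorescence polarization. Read-out: % inhibition of substrate cleavage by Csn5.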
Scp-1 conf – Scp-1 phosphatase inhibitors, retest, confirmation, biochemical, colorimetric, single concentration; shares compounds with Scp-1 inhibitor; recombinant SCP-1 catalytic domain, phosphate release, malachite green absorbance; inhibition, % at 20 µM; 61% of 2,500 active; AID 540281, 2011
Scp-1 MG ctr – colorimetric readout interference by compounds, confirmation, artefact control for Scp-1 inhibitor project, biochemical, single concentration; shares compounds with Scp-1 inhibitor; Colorimetric interference counterscreen, malachite green absorbance 630 nm; apparent inhibition (interference), % at 20 µM; 2,500 tested, under 10 active;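 also: compounds added after enzyme reaction finished so only phosphate colour detection is probed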
Scp1 DSF – Scp-1 binding by thermal shift, confirmation, orthogonal assay for Scp-1 inhibitor project, biophysical, differential scanning fluorimetry; shares compounds with Scp-1 inhibitor; Recombinant SCP1, Sypro Orange thermal shift Tm; thermal shift relative to vanadate control, % at 40 µM; 25% of 1,500 active; AID 540329, 2011;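 active = substances whose mean melting-temperature shift, as a percentage of the reference inhibitor's shift, reaches about 5.3%, limit read from the data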
DNMT1 confirm – DNMT1 methyltransferase inhibitor retest, confirmation, biochemical, molecular beacon, fluorescence, single concentration. shares compounds with DNMT1 block. DNMT1 molecular beacon HinP1I cleavage. inhibition, % at 10 µM. 8% of 2,300 active. AID 602385, 2012;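 active = average inhibition of at least 30% in the single-concentration confirmation test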
DNMT1 interf – beacon fluorescence artifact counter-screen; activation (fluorescence interference), % at 10 µM; shares compounds with DNMT1 block; 1% of 2,300 active; DNMT1 molecular beacon spectral interference counterscreen, fluorescence 485/520; AID 602387;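 active = activation of at least 30% at 10 µM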;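 also: DNMT1 catalytic domain with a HinP1I cleavage step and a FAM/dabcyl DNA beacon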
Numbers stand for hits; n = inactive; x = not tested or not shown. In the library only some 1.9% were active in any assay of this set; here they are far more common.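 The calls were made as follows, unless noted: active = inhibition of at least 30% at 20 µM; inactive = the rest.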

SMILES	LMPTP inh	STEP block	DNMT1 block	SUMO1-SIM PPI	Scp-1 inhibitor	CSN deneddyl inh	Scp-1 conf	Scp-1 MG ctr	Scp1 DSF	DNMT1 confirm	DNMT1 interf
O=C(C=C1SCCS1)/C=C/c1ccco1	n	n	87.8	n	75.9	n	51.6	n	n	n	n
CC1=CC(=O)N(c2cccc(C(F)(F)F)c2)C1c1ccc(Cl)cc1 (stereo not drawn)	n	n	n	n	n	n	x	x	x	x	x
COc1ccc2cc3c(N)nn(C(=O)c4ccc(Cl)c([N+](=O)[O-])c4)c3nc2c1	65.1	89.1	83.2	n	93.7	n	73.6	n	8.2	n	n
COc1ccccc1NCCC(=O)OCC(=O)NCc1ccco1	n	n	51	n	75	n	64	n	n	n	n
COc1ccc(N(C(=O)c2ccncc2)S(=O)(=O)c2cccc([N+](=O)[O-])c2)cc1	n	n	n	n	n	n	x	x	x	x	x
O=C(COC(=O)c1ccccc1Nc1cccc(C(F)(F)F)c1)NCc1ccco1	n	n	91	n	77	n	53	n	5.3	n	n
Cc1occc1C(=O)NCc1cccc(CNC(=O)c2ccoc2C)c1	n	n	51	n	51	n	73	n	n	n	n
CC(Cl)C(=O)Nc1c2c(nn1-c1ccccc1)CSC2 (stereo not drawn)	n	n	n	n	n	n	x	x	x	x	x
Cc1oc(-c2ccc(F)cc2)cc1-c1nn2c(-c3ccoc3C)nnc2s1	n	n	106	41	75	39	41	n	n	n	n
Cc1ccc(C=C2C(=O)c3ccccc3C2=O)o1	n	n	70	n	55	n	59	n	6.2	n	n
N#Cc1c(NC(=O)c2ccco2)sc2c1CCC2	n	n	54	n	63	39	56	n	n	n	n
COc1ccc(C(=O)NCc2nnc(SCC(=O)NCCc3ccccc3)o2)cc1	n	n	n	n	n	n	x	x	x	x	x
O=C1CN(C(=O)COc2ccccc2)CCN1	n	n	n	n	n	n	x	x	x	x	x
Cc1sc2ncnc(SCC(=O)NC(=O)NCc3ccco3)c2c1C	n	n	69	n	57	n	49	n	n	n	n
O=C(C=Cc1ccco1)c1ccco1	n	n	n	n	n	n	x	x	x	x	x
O=Cc1ccc(-c2cccc([N+](=O)[O-])c2)o1	n	n	n	n	n	n	x	x	x	x	x
COc1ccc(C(=O)N/N=C/c2ccc(OC(=O)c3cccc4ccccc34)c([N+](=O)[O-])c2)cc1	n	n	53.1	n	91.8	n	65.1	n	6.6	n	n
COc1ccc(NC2CCCN(C(=O)c3cn(C)c4ccccc34)C2)cc1 (stereo not drawn)	n	n	n	n	n	n	x	x	x	x	x
CC(=O)N(CCCCN1C(=O)c2ccccc2C1=O)c1ccc(C)cc1	n	n	n	n	n	n	x	x	x	x	x
O=C(CSc1nccc(=O)[nH]1)N1N=C2/C(=C/c3ccco3)CCCC2C1c1ccco1 (stereo not drawn)	n	n	76	n	60	n	65	n	n	n	n
O=C(NCc1ccccn1)C1CCN(S(=O)(=O)c2ccccc2)CC1	n	n	n	n	n	n	x	x	x	x	x
CC(=O)c1cccc(NC(=O)COC(=O)COc2c(Cl)cc(Cl)c3ccc(C)nc23)c1	n	n	n	n	n	n	x	x	x	x	x
NS(=O)(=O)c1ccc(NC(=O)c2ccc(-c3ccccc3)cc2)cc1	n	n	73.3	n	60.0	n	66.3	n	14.5	n	n
Cc1ccccc1NC(=O)CN1C(=O)S/C(=C\c2cccn2-c2cccc(C(=O)O)c2)C1=O	n	n	66	n	84	n	74	n	17	n	n
Cc1ccc(S(=O)(=O)c2cc3c(=O)n4ccccc4nc3n(Cc3ccco3)c2=N)cc1	n	n	69	n	66	38	n	n	x	n	n
SMILES	LMPTP inh	STEP block	DNMT1 block	SUMO1-SIM PPI	Scp-1 inhibitor	CSN deneddyl inh	Scp-1 conf	Scp-1 MG ctr	Scp1 DSF	DNMT1 confirm	DNMT1 interf
O=C(COC(=O)c1ccc(Br)o1)NCc1ccco1	n	n	58	n	74	n	65	n	n	n	n
COc1cccc(/C=N/NC(=O)CCn2c3ccccc3c3ccccc32)c1	n	n	n	n	x	n	x	x	x	x	x
COc1ccc(/C=C(\C#N)C(=O)NCc2ccccc2)cc1O	n	n	n	n	n	n	x	x	x	x	x
COc1ccc(NC(=O)COC(=O)C2COc3ccccc3O2)cc1OC (stereo not drawn)	n	n	n	n	x	n	x	x	x	x	x
O=C(COC(=O)/C=C/c1ccco1)NCc1ccccc1Cl	n	n	n	n	n	n	x	x	x	x	x
CSc1ccc(NC(=O)CSc2nc3[nH]c(=O)cc(O)c3s2)cc1	n	n	51.5	n	70.6	n	40.3	n	13.6	n	n
Cc1nn2c(CN(C(=O)CN3CCOCC3)c3ccccc3)nnc2c2ccccc12	n	n	n	n	n	n	x	x	x	x	x
CCCCCCCC[n+]1cccc(C(=O)N(CC)CC)c1	n	n	n	n	n	n	x	x	x	x	x
O=C(O)C(C(=O)/C=C/c1ccco1)=C1SCCS1	n	n	95.8	n	55.1	n	63.2	n	n	n	n
Cc1ccc(C(=O)OCC(=O)c2ccc(CC(=O)N3CCOCC3)s2)c(C)c1	n	n	54.6	n	71.7	n	78.2	n	6.7	n	n
CCOc1ccc(C(C)=O)cc1N1C(=O)C2C3C=CC(C3)C2C1=O (stereo not drawn)	n	n	70	n	56	n	31	n	n	n	n

Assay outcomes: PubChem BioAssay, Sanford-Burnham Center for Chemical Genomics
